ChEMBL document CHEMBL4011621, “A Novel Series of Highly Potent Small Molecule Inhibitors of Rhinovirus Replication” (J Med Chem, 2017)
pEC50: −log10 of the molar value. The source made the active and inactive calls. The rule behind the calls is not given here.

Columns and labels:
rhinovirus A16 [1] = assay: Antiviral activity against Human rhinovirus A16 infected in human H1HeLa cells assessed as protection against virus induced cytopathic effect after 3 days by MTT assay; assay type: functional, cell-based; conditions: Rhinovirus A, H1-HeLa, 72 h
Outline: (§1)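 CPE-reduction assay in H1HeLa cells plated 2 d before. Equal volumes of virus and compound were added and held at 33 °C for 3 d under CO2. Supernatant was removed, then MTT was added for 1 h at 37 °C. Formazan was dissolved and read at 540 nm against a 690 nm reference. Survival was scaled between uninfected untreated wells (100%) and virus-only wells (0%); mean ± SD, three experiments.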

rhinovirus B14 [2] = assay: Antiviral activity against Human rhinovirus B14 infected in H1HeLa cells assessed as decrease in viral dsRNA at 6 times EC50 treated every 1 hr for 6 hrs after infection by DAPI staining based immunofluorescence assay; assay type: functional, cell-based
Outline: (§2)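 Cells were infected with hRV type 14 or type 16 at MOI 1. Compound was given 1 h before infection, at infection (0 h), or at later hourly time points. At 9 h post-infection, cells were fixed in ice-cold methanol–acetone 3:1 and stained with anti-dsRNA antibody (J2), an Alexa Fluor 488 anti-mouse secondary and DAPI, then imaged. Infected-cell count over total nuclei was expressed as % of untreated virus control; mean ± SD, three experiments.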

rhinovirus B14 [3] = assay: Antiviral activity against Human rhinovirus B14 infected in H1HeLa cells assessed as decrease in viral dsRNA at 6 times EC50 treated every 1 hr for 9 hrs after infection by DAPI staining based immunofluorescence assay; assay type: functional, cell-based; outline: as §2
rhinovirus B14 [4] = assay: Antiviral activity against Human rhinovirus B14 infected in human H1HeLa cells assessed as protection against virus induced cytopathic effect after 3 days by MTT assay; assay type: functional, cell-based; conditions: Rhinovirus B, H1-HeLa, 72 h
rhinovirus A21 = assay: Antiviral activity against Human rhinovirus A21 infected in human H1HeLa cells assessed as protection against virus induced cytopathic effect after 3 days by MTT assay; assay type: functional, cell-based; conditions: Rhinovirus A, H1-HeLa, 72 h; outline: as §1
[5] = Cytotoxicity against human H1HeLa cells assessed as decrease in cell viability after 3 days by MTT assay; assay type: cell-based, H1-HeLa
[6] = Antiviral activity against Human rhinovirus A71 infected in human H1HeLa cells assessed as protection against virus induced cytopathic effect after 3 days by MTT assay; assay type: functional, cell-based; conditions: Rhinovirus A, H1-HeLa, 72 h; outline: as §1
[7] = Selectivity index, ratio of CC50 for human H1HeLa cells to EC50 for Human rhinovirus B14 infected in human H1HeLa cells; assay type: toxicity, cell-based; conditions: read-out: Ratio CC50/EC50
Outline: (§3)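 H1HeLa cells plated 2 d ahead; virus plus compound (equal volumes) incubated 33 °C, 3 d, CO2. MTT 1 h at 37 °C, A540/A690. Survival scaled between uninfected untreated (100%) and virus-only (0%) wells to give EC50. CC50 = 50% cell death by MTT in H1HeLa. SI = CC50/EC50; at least three independent experiments.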

[8] = Selectivity index, ratio of CC50 for human H1HeLa cells to EC50 for Human rhinovirus A21 infected in human H1HeLa cells; assay type: toxicity, cell-based; conditions: read-out: Ratio CC50/EC50; outline: as §3
[9] = Selectivity index, ratio of CC50 for human H1HeLa cells to EC50 for Human rhinovirus A71 infected in human H1HeLa cells; assay type: toxicity, cell-based; conditions: read-out: Ratio CC50/EC50; outline: as §3
Poliovirus 3 = assay: Antiviral activity against Human poliovirus 3 infected in human HeLa cells assessed as protection against virus induced cytopathic effect after 2 days by MTT assay; assay type: functional, cell-based; conditions: Enterovirus C, 48 h
Outline: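 HeLa cells; MTT-based CPE reduction. Virus and compound added in equal volumes, incubated 37 °C for 2 d in CO2. Supernatant removed, MTT 1 h at 37 °C, formazan dissolved, absorbance 540 nm (690 nm reference). Uninfected untreated wells = 100% survival, virus-only = 0%. EC50 = 50% inhibition; means ± SD, three experiments.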

[10] = Cytotoxicity aganist human HeLa cells assessed as decrease in cell viability after 2 days by MTT assay; assay type: cell-based
[11] = Selectivity index, ratio of CC50 for human HeLa cells to EC50 for human poliovirus 3 infected in human HeLa cells; assay type: toxicity, cell-based; conditions: read-out: Ratio CC50/EC50
Outline: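 SI = CC50/EC50 in HeLa cells. CC50 = 50% cell death by MTT. EC50 = 50% inhibition of PV3 CPE by MTT after 2 d at 37 °C, survival scaled to uninfected (100%) and virus-only (0%) wells. At least three independent experiments.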

rhinovirus B14 [12] = assay: Antiviral activity against Human rhinovirus B14 infected in H1HeLa cells assessed as decrease in viral dsRNA at 6 times EC50 treated 1 hr prior to infection by DAPI staining based immunofluorescence assay; assay type: functional, cell-based; outline: as §2
rhinovirus B14 [13] = assay: Antiviral activity against Human rhinovirus B14 infected in H1HeLa cells assessed as decrease in viral dsRNA at 6 times EC50 treated simultaneously with infection by DAPI staining based immunofluorescence assay; assay type: functional, cell-based; outline: as §2
rhinovirus A16 [14] = assay: Antiviral activity against Human rhinovirus A16 infected in H1HeLa cells assessed as decrease in viral dsRNA at 6 times EC50 treated 1 hr prior to infection by DAPI staining based immunofluorescence assay; assay type: functional, cell-based; outline: as §2
rhinovirus A16 [15] = assay: Antiviral activity against Human rhinovirus A16 infected in H1HeLa cells assessed as decrease in viral dsRNA at 6 times EC50 treated simultaneously with infection by DAPI staining based immunofluorescence assay; assay type: functional, cell-based; outline: as §2
rhinovirus A16 [16] = assay: Antiviral activity against Human rhinovirus A16 infected in H1HeLa cells assessed as decrease in viral dsRNA at 6 times EC50 treated every 1 hr for 9 hrs after infection by DAPI staining based immunofluorescence assay; assay type: functional, cell-based; outline: as §2
rhinovirus B14 [17] = assay: Antiviral activity against Human rhinovirus B14 harboring VP1 A150V/E276K double mutant infected in human HeLa Rh cells assessed as protection against virus induced cytopathic effect after 3 days by MTT assay; assay type: functional, cell-based
rhinovirus B14 [18] = assay: Antiviral activity against Human rhinovirus B14 harboring VP1 C199Y mutant infected in human HeLa Rh cells assessed as protection against virus induced cytopathic effect after 3 days by MTT assay; assay type: functional, cell-based
[19] = Cytotoxicity against human HeLa Rh cells assessed as decrease in cell viability after 3 days by MTT assay; assay type: cell-based

SMILES | pEC50 (rhinovirus A16 [1]) | Activity (rhinovirus B14 [3]) | pEC50 (rhinovirus B14 [4]) | pEC50 (rhinovirus A21) | CC50 at 72 h [5] | pEC50 [6] | selectivity ratio [7] | selectivity ratio [8] | selectivity ratio [9] | pEC50 (Poliovirus 3) | CC50 at 48 h [10] | selectivity ratio [11] | Activity (rhinovirus B14 [12]) | Activity (rhinovirus B14 [13]) | Activity (rhinovirus A16 [14]) | Activity (rhinovirus A16 [15]) | pEC50 (rhinovirus B14 [17]) | pEC50 (rhinovirus B14 [18]) | CC50 at 72 h [19] | other results
CCOC(=O)/C=C/[C@H](C[C@@H]1CCNC1=O)NC(=O)[C@@H](CC(=O)[C@@H](NC(=O)c1cc(C)on1)C(C)C)Cc1ccc(F)cc1 [RUPINTRIVIR] | 7.52 | – | – | – | – | – | – | – | – | – | – | – | – | – | – | – | – | – | – | Activity (rhinovirus B14 [2]): Active
CNC(=O)c1cc(Oc2ccc3c(C)c(C(=O)OC(C)C)sc3c2)ccn1 | 6.64 | inactive | 7.08 to 7.15 | 7.11 | 18100 nM | 7.82 | 220 | 230 | 1200 | 7.20 | 9600 nM | 150 | Active | Active | Active | Active | 6.58 | 5.62 | > 3000 nM | Activity (rhinovirus A16 [16]): inactive
Cc1cc(CCCOc2c(C)cc(-c3noc(C(F)(F)F)n3)cc2C)on1 [PLECONARIL] | 6.46 | inactive | 7.04 to 7.12 | 7.14 | 19700 nM | 8.03 | 210 | 270 | 2100 | 5.85 | 25900 nM | 19 | Active | Active | Active | Active | 5.83 | 5.64 | > 10000 nM | –
